Assay results reported in ChEMBL document CHEMBL2040749, “Novel polycyclic 'cage'-1,2-diamines as potential anti-tuberculosis agents” (2012).

What was measured:
Format in all cases: functional
[1] = test system: Mycobacterium tuberculosis; assay: Antitubercular activity against multi-drug resistant Mycobacterium tuberculosis after 21 days by BACTEC MGIT 960 method; settings: 504 h
Method in brief: (§1)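 Compounds dissolved in 100% methanol (10 mg/mL stock), sonicated, filter-sterilised, diluted in sterile water; twofold serial dilutions, working range 8 to 0.125 µg/mL. Strains grown in Middlebrook 7H9 + OADC at 37 °C; inoculum adjusted to McFarland 1, diluted tenfold to 10^5 CFU/mL into MGIT tubes. Drug-free control received a 1:100 inoculum. MIC is the lowest dilution negative when the control turns positive. Triplicate.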

[2] = test system: Mycobacterium tuberculosis; assay: Antitubercular activity against extensively drug-resistant Mycobacterium tuberculosis after 21 days by BACTEC MGIT 960 method; settings: 504 h; method in brief: as §1
[3] = test system: Mycobacterium tuberculosis; assay: Ratio of SQ109 MIC to compound MIC for multi-drug resistant Mycobacterium tuberculosis
[4] = test system: Mycobacterium tuberculosis; assay: Ratio of SQ109 MIC to compound MIC for extensively drug-resistant Mycobacterium tuberculosis

| SMILES | MIC [1] [µg/mL] | MIC [2] [µg/mL] | Ratio [3] | Ratio [4] |
| --- | --- | --- | --- | --- |
| CC(C)=CCC/C(C)=C/CNCCN[C@@H]1C2C3CC4C5C3C1C5[C@@H](O)C42.Cl.Cl (mixture of isomers) | 2 | 4 |  |  |
| CC(C)=CCC/C(C)=C/CNC(=O)CN1[C@H]2C3C4CC5C6C4C2C6[C@@]1(O)C53 (mixture of isomers) | 4 | 8 |  |  |
| CC(C)=CCC/C(C)=C/CNCCN1[C@H]2C3C4CC5C6C4C2C6[C@@]1(O)C53.Cl.Cl (mixture of isomers) | 2 | 4 |  |  |
| CC(C)=CCC/C(C)=C/CNCCN[C@]12O[C@H]3C4C5CC(C6C5C3C61)C42.Cl.Cl (mixture of isomers) | 2 | 4 |  |  |
| CC(C)=CCC/C(C)=C/CNCCN[C@@H]1C2C3CC4C5C3CC2C5C41.Cl.Cl (mixture of isomers) | 4 | 8 |  |  |
| CC(C)=CCC/C(C)=C/CNCCNC1C2C3CC4C5CC(C42)C1C53.Cl.Cl (racemic) | 1 | 2 | 2 | 2 |
| CC(C)=CCC/C(C)=C/CNCC(=O)N[C@]12O[C@H]3C4C5CC(C6C5C3C61)C42 (mixture of isomers) | 4 | 8 |  |  |
| CC(C)=CCC/C(C)=C/CNCCNC1C2CC3CC(C2)CC1C3.Cl.Cl (stereo not drawn) | 2 | 4 |  |  |
